Holding throughout (assay type): functional
The test system of experiment [1] is Candida albicans. Put plainly: Antifungal activity against azole-resistant Candida albicans 5674 after 48 hrs. As to conditions: Candida albicans, 5674, 48 h. Put shortly: (§1)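 Liquid microtiter broth assay in YPD, cells incubated 48 h at 30°C with drug (e.g. FLC 0.2–200 µg/ml; KTC 0.001–1.2 µg/ml). Growth read as OD620 and expressed relative to drug-free growth of the same strain. MIC50 taken as the first concentration reducing growth by 50%. Mean of three independent experiments, each in duplicate.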

The test system of experiment [2] is Candida albicans. The experiment can be described thus: Antifungal activity against tac1/tac1 deficient Candida albicans SZY31 after 48 hrs. As to conditions: SZY31, 48 h. The method, boiled down: as §1
In experiment [3] the test system is Candida albicans. The experiment can be described thus: Antifungal activity against cdr1/cdr1 deficient Candida albicans STY19 after 48 hrs. The note with it: STY19, 48 h. The method, boiled down: as §1
For experiment [4], the system named is Candida albicans. Put plainly: Antifungal activity against azole-susceptible Candida albicans 5457 after 48 hrs. As to conditions: Candida albicans, 5457, 48 h. The method, boiled down: as §1
Experiment [5] deals with Candida albicans. The experiment can be described thus: Antifungal activity against cdr1/cdr1/cdr2/cdr2 deficient Candida albicans STY31 after 48 hrs. As to conditions: STY31, 48 h. Put shortly: as §1
The test system of experiment [6] is Candida albicans. The experiment can be described thus: Antifungal activity against cdr2/cdr2 deficient Candida albicans STY7 after 48 hrs. As to conditions: STY7, 48 h. Put shortly: as §1
The test system of experiment [7] is Candida albicans. The experiment can be described thus: Ratio of MIC50 for Candida albicans 5674 to MIC50 for cdr2/cdr2 deficient Candida albicans STY7. Put shortly:
(§2)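 Ratios use MIC50s from the YPD liquid microtiter assay (48 h, 30°C, OD620 growth relative to drug-free control). MIC50 is the first concentration giving a 50% growth reduction, as the mean of three independent experiments in duplicate. The MIC50 of one strain is divided by that of the other.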

Experiment [8] relates to Candida albicans. Put plainly: Antifungal activity against Candida albicans STY47 expressing cdr2 gene after 48 hrs. As to conditions: STY47, 48 h. The method, boiled down: as §1
In experiment [9] the test system is Candida albicans. The experiment can be described thus: Ratio of MIC50 for Candida albicans 5674 to MIC50 for cdr1/cdr1 deficient Candida albicans STY19. The method, boiled down:
as §2

In experiment [10] the test system is Candida albicans. Put plainly: Ratio of MIC50 for Candida albicans 5674 to MIC50 for cdr1/cdr1/cdr2/cdr2 deficient Candida albicans STY31. Put shortly:
as §2

In experiment [11] the test system is Candida albicans. The experiment can be described thus: Ratio of MIC50 for Candida albicans 5674 to MIC50 for Candida albicans STY47 expressing cdr2 gene. The method, boiled down:
as §2

Experiment [12] relates to Candida albicans. The experiment can be described thus: Ratio of MIC50 for cdr1/cdr1 deficient Candida albicans STY19 to MIC50 for cdr1/cdr1/cdr2/cdr2 deficient Candida albicans STY31. The method, boiled down: as §2
In experiment [13] the test system is Candida albicans. The experiment can be described thus: Ratio of MIC50 for Candida albicans 5674 to MIC50 for tac1/tac1 deficient Candida albicans SZY31. Put shortly:
as §2

Converted amounts (≈) assume the structure as drawn.

As a reminder, the MIC50 is the lowest concentration that inhibits either 50% of growth or 50% of the strains tested, depending on the study. A higher MIC50 goes with lower susceptibility. Turning to `C[C@@H]1[C@H](O)[C@@H](C)/C=C/C=C/C=C/C=C/C=C/C=C/C=C/[C@H](O[C@@H]2O[C@H](C)[C@@H](O)[C@H](N)[C@@H]2O)C[C@@H]2O[C@](O)(C[C@@H](O)C[C@@H](O)[C@H](O)CC[C@@H](O)C[C@@H](O)CC(=O)O[C@H]1C)C[C@H](O)[C@H]2C(=O)O` [AMPHOTERICIN B], the MIC50 stood at 2 µg/mL (≈ 2.16 µM) with Candida albicans [1]; 1 µg/mL (≈ 1.08 µM) against Candida albicans [2]; 2 µg/mL (≈ 2.16 µM) against Candida albicans [3]; 1 µg/mL (≈ 1.08 µM) against Candida albicans [4]; 2 µg/mL (≈ 2.16 µM) against Candida albicans [5]; 2 µg/mL (≈ 2.16 µM) in the experiment on Candida albicans [6].

In the case of `OC(Cn1cncn1)(Cn1cncn1)c1ccc(F)cc1F` [FLUCONAZOLE], the Ratio in the experiment on Candida albicans [7] is given as 1.5; with Candida albicans [9], 6; with Candida albicans [10] it was 375; with Candida albicans [11], 16. Moreover, the MIC50 with Candida albicans [8] came out at 6.3 µg/mL (≈ 20.6 µM); in the experiment with Candida albicans [1], 150 µg/mL (≈ 490 µM); against Candida albicans [2] it was 6.2 µg/mL (≈ 20.2 µM); with Candida albicans [3], 25 µg/mL (≈ 81.6 µM); in the experiment with Candida albicans [4] it was 3.1 µg/mL (≈ 10.1 µM); in the experiment with Candida albicans [5] it was 0.4 µg/mL (≈ 1.31 µM). The compound also yielded an MIC50 in the experiment on Candida albicans [6] of 100 µg/mL (≈ 327 µM).

`CC(=O)N1CCN(c2ccc(OCC3COC(Cn4ccnc4)(c4ccc(Cl)cc4Cl)O3)cc2)CC1` (stereo unspecified) [KETOCONAZOLE]: the Ratio was 1.5 in the experiment on Candida albicans [7], 4 in the experiment with Candida albicans [9] and 300 with Candida albicans [10]. The MIC50 was 0.6 µg/mL (≈ 1.13 µM) against Candida albicans [1]; 0.009 µg/mL (≈ 0.0169 µM) in the experiment on Candida albicans [2]; 0.15 µg/mL (≈ 0.282 µM) in the experiment with Candida albicans [3]; 0.018 µg/mL (≈ 0.0339 µM) in the experiment on Candida albicans [4]; 0.002 µg/mL (≈ 0.00376 µM) in the experiment on Candida albicans [5]; 0.4 µg/mL (≈ 0.753 µM) against Candida albicans [6].

Consider `CC/N=c1\cc2oc3cc(NCC)c(C)cc3c(-c3ccccc3C(=O)OCC)c-2cc1C.Cl` [RHODAMINE 6G HYDROCHLORIDE], for which the MIC50 was found to be 16 µg/mL with Candida albicans [1]; 2 µg/mL against Candida albicans [2]; 8 µg/mL with Candida albicans [3]; 8 µg/mL against Candida albicans [4]; 8 µg/mL in the experiment on Candida albicans [5]; 16 µg/mL against Candida albicans [6].

Regarding `CCC(C)n1ncn(-c2ccc(N3CCN(c4ccc(OCC5COC(Cn6cncn6)(c6ccc(Cl)cc6Cl)O5)cc4)CC3)cc2)c1=O` (stereo unspecified) [ITRACONAZOLE], the Ratio was found to be 1 in the experiment with Candida albicans [7], 8 in the experiment with Candida albicans [9] and 500 in the experiment with Candida albicans [10]. Besides, the MIC50 is 0.2 µg/mL (≈ 0.283 µM) in the experiment with Candida albicans [1]; 0.0063 µg/mL (≈ 0.00893 µM) in the experiment on Candida albicans [2]; 0.025 µg/mL (≈ 0.0354 µM) against Candida albicans [3]; 0.0125 µg/mL (≈ 0.0177 µM) in the experiment on Candida albicans [4]; 0.0004 µg/mL (≈ 0.000567 µM) with Candida albicans [5]; 0.2 µg/mL (≈ 0.283 µM) in the experiment on Candida albicans [6].

As for `OCCN1CCN(CCCN2c3ccccc3Sc3ccc(C(F)(F)F)cc32)CC1` [FLUPHENAZINE], the Ratio in the experiment on Candida albicans [12] came to 2; in the experiment with Candida albicans [7] it was 1; in the experiment with Candida albicans [13], 2; with Candida albicans [9], 1.5. The MIC50 in the experiment with Candida albicans [1] was determined as 75 µg/mL (≈ 171 µM); against Candida albicans [2] it was 38 µg/mL (≈ 86.9 µM); against Candida albicans [3], 50 µg/mL (≈ 114 µM); in the experiment with Candida albicans [4] it was 75 µg/mL (≈ 171 µM); in the experiment with Candida albicans [5] it was 25 µg/mL (≈ 57.1 µM); in the experiment with Candida albicans [6], 75 µg/mL (≈ 171 µM).

These data come from ChEMBL document CHEMBL1649166, “Relative contributions of the Candida albicans ABC transporters Cdr1p and Cdr2p to clinical azole resistance” (2009).
